Active and inactive are the calls of the source. No cut-off for these calls is given here.
Columns and labels:
[1] = test system: Plasmodium falciparum; assay: Antimalarial activity against Plasmodium falciparum FCR3 after 72 hrs; assay type: functional, organism-based; conditions: FCR3, 72 h
Outline: (§1)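 P. falciparum in continuous culture in 5% O+ erythrocytes, RPMI-1640 with 25 mM HEPES, 0.5% albumax, 2 mM L-glutamine, gentamicin; 37 °C, 5% CO2/5% O2/90% N2; sorbitol-synchronized. Ring stages seeded at 0.05% parasitemia, 1.5% hematocrit; 72 h with threefold serial dilutions from 100 µM. HRPII accumulation after freeze-thaw lysis read as percent of untreated controls; duplicates; IC50 from 72 h HRPII production.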

[2] = target: T1, Aquaglyceroporin (Plasmodium falciparum) (UniProt Q8II36); assay: Inhibition of Plasmodium falciparum AQP expressed in BY4742-deltafpsl cells at 100 uM after 48 hrs; assay type: cell-based
T1 sequence (whole entry): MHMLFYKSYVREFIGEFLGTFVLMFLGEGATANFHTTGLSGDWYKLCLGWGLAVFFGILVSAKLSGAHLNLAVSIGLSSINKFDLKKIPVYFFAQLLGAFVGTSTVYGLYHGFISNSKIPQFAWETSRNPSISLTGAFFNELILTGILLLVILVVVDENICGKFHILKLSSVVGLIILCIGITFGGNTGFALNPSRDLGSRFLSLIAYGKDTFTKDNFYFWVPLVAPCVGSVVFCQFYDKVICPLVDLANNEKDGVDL
Outline: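 BY4742Δfps1 yeast expressing PfAQP grown in 20 mM MES-buffered (pH 5.5) minimal YNB with 3% glucose, 0.1% proline, with or without 50 mM methylamine hydrochloride; compound at 100 µM, untreated cells as controls.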

[3] = test system: Plasmodium falciparum; assay: Antimalarial activity against Plasmodium falciparum 3D7 after 72 hrs; assay type: functional, organism-based; conditions: 3D7, 72 h; outline: as §1
[4] = test system: NALM-6; assay: Effect on cell viability in human NALM6 cells at 100 uM after 24 hrs; assay type: functional, cell-based
Outline: (§2)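 Cell lines kept at 37 °C in RPMI 1640 with L-glutamine and 10% fetal calf serum under 5% humidified CO2. Cell suspension (25 cells/µL) exposed to 100 µM compound for 24 h (one cell cycle) at 37 °C. Viability by Trypan Blue dye uptake; duplicates.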

[5] = test system: MONO-MAC-6; assay: Effect on cell viability in human MONO-MAC-6 cells at 100 uM after 24 hrs; assay type: functional, cell-based; outline: as §2
[6] = test system: Jurkat; assay: Effect on cell viability in human Jurkat lymphoblastoid cells at 100 uM after 24 hrs; assay type: functional, cell-based; outline: as §2

| SMILES | IC50 [1] [µM] | Activity [2] | IC50 [3] [µM] | Activity [4] | Activity [5] | Activity [6] |
| --- | --- | --- | --- | --- | --- | --- |
| CN(Cc1ccccc1)CC(O)COCc1ccccc1 (stereo not drawn) | 2 | inactive | 47 | – | – | – |
| OC(CNCc1ccccc1)COCc1ccccc1 (stereo not drawn) | 12.5 | inactive | – | – | – | – |
| CN(Cc1ccccc1)CC(O)CN(C)Cc1ccccc1 | 43.9 | – | 43.5 | – | – | – |
| CN(Cc1ccccc1)CC(O)CNCc1ccccc1 (stereo not drawn) | 41.6 | – | 15.4 | – | – | – |
| OC(CCl)CN1CCNCC1 (stereo not drawn) | 38.5 | – | 66 | inactive | inactive | inactive |
| OC(CNCc1cccs1)COCc1ccccc1 (stereo not drawn) | 5.8 | inactive | 9.7 | inactive | inactive | inactive |
| C=CCNCC(O)CCl (stereo not drawn) | 23.8 | – | – | – | – | – |
| CCN(CC)CC(O)COCc1ccccc1 (stereo not drawn) | 28.1 | – | – | – | – | – |
| CCN(Cc1ccccc1)CC(O)COCc1ccccc1 (stereo not drawn) | 0.7 | inactive | – | – | – | – |
| CCN(Cc1ccccc1)CC(O)CN(C)Cc1ccccc1 (stereo not drawn) | 7.7 | inactive | 3.7 | inactive | inactive | inactive |
| CN(Cc1ccccc1)CC(O)CCl (stereo not drawn) | 31 | – | 15.6 | inactive | inactive | inactive |
| CN(Cc1ccccc1)CC(O)CSCc1ccccc1 (stereo not drawn) | 16.3 | – | 9.3 | inactive | inactive | inactive |
| OC(CNCCc1cccs1)COCc1ccccc1 (stereo not drawn) | 1.2 | – | – | – | – | – |
| OC(CNCc1ccco1)COCc1ccccc1 (stereo not drawn) | 3.4 | – | – | – | – | – |

Second part, led by results:

| IC50 [1] [µM] | Activity [2] | IC50 [3] [µM] | SMILES | Activity [4] | Activity [5] | Activity [6] |
| --- | --- | --- | --- | --- | --- | --- |
| 8.4 | inactive | – | OC(CNCC1CC1)COCc1ccccc1 (stereo not drawn) | – | – | – |
| 12.7 | – | – | CC(C)(C)NCC(O)COCc1ccccc1 (stereo not drawn) | – | – | – |
| 4.6 | – | 3.9 | O[C@H](CNC1CCCC1)COCc1ccccc1 | – | – | – |
| 7.7 | – | – | OC(CNCC1CCCO1)COCc1ccccc1 (stereo not drawn) | – | – | – |
| 15.2 | – | – | OC(CNC1CCC1)COCc1ccccc1 (stereo not drawn) | – | – | – |
| 20.2 | – | – | OC(COCc1ccccc1)CN1CCCC1 (stereo not drawn) | – | – | – |
| 12.5 | – | – | OC(COCc1ccccc1)CN1CCNCC1 (stereo not drawn) | – | – | – |
| 15.8 | – | 32.5 | CCN1CCCC1CNCC(O)COCc1ccccc1 (stereo not drawn) | – | – | – |
| 5.9 | – | 5.1 | O[C@@H](CNC1CCCC1)COCc1ccccc1 | – | – | – |
| 10.3 | – | 15.1 | OC(CNC1CCCC1)COCc1ccccc1 (stereo not drawn) | – | – | – |
| 31.1 | – | – | OC(CNc1ccccn1)COCc1ccccc1 (stereo not drawn) | – | – | – |
